ATG4B inh = ATG4B (human) cysteine protease inhibition | ATG4B cleavage of LC3-PLA2, NBD-HPC fluorescence, 1 h | inhibition, % at 8.33 µM | actives 0.51% (n = 340,000) | AID 504462; in the data active = inhibition above about 40%
rCAG binder = molecules binding r(CAG) RNA repeats. actives 1.3% (n = 370,000). inhibition, % at 3 µM. r(CAG) RNA repeat, TO-PRO-1 dye displacement fluorescence. AID 651821;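 active = inhibition above the plate cutoff, the mean of all test compounds on that plate plus 3 SD, cut at about 35% in these data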;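 note: 0% = DMSO alone and 100% = 100 µM mitoxantrone as full dye displacement; higher means more dye released from RNA so lower well fluorescence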
CSN deneddyl inh = CSN deneddylation inhibition | Q92905 | Purified CSN, SCF-Nedd8-OG deneddylation, fluorescence polarization | inhibition, % at 12.5 µM | actives 0.38% (n = 360,000);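 active = pattern-corrected inhibition above about 35%, with an unprinted fluorescence ratio check between 0.5 and 1.5, limit read from the data, passing the limit was not always enough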;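 note: 0% = enzyme with substrate and 100% = substrate without enzyme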
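Assay system: HEK293T-derived human Csn5 enzyme; quantity: 0.24 nM enzyme; medium: Tris/NaCl/DTT buffer, pH 7.5; also added: substrate SCFSkp2-Nedd8OG, 10 nM; doses: 12.5 µM compound; schedule: 90 min reaction at room temperature; signal: FP; read-out: % inhibition of substrate cleavage by Csn5; benchmarks: substrate-only high control, full reaction low control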
LEDGF integ inh = blocks HIV-1 LEDGF/p75-dependent DNA integration; AID 743269; inhibition, % at 3.7 µM; actives 0.64% (n = 370,000); TR-FRET IN-LEDGF/p75 DNA integration, Eu/Cy5;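 active = inhibition above the screen-wide mean plus 3 SD, cut at about 13% in these data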;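 note: signal is the Cy5 over europium emission ratio at 671 and 618 nm; 0% = plate median of compound wells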
MBD2 DNA inh = blocks human MBD2 binding to methylated DNA | Q9UBB5 | actives 0.31% (n = 370,000) | AID 686964 | TR-FRET, MBD2 binding to methylated oligonucleotide | inhibition, % at 4.4 µM; in the data active = inhibition above about 13%
UHRF1 binding = blocks human UHRF1 binding to methylated DNA; actives 0.75% (n = 370,000); Q96T88; inhibition, % at 4.4 µM; UHRF1 binding to methylated oligo, TR-FRET; AID 687016;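 note: UHRF1 SRA domain binding a hemimethylated CpG hairpin DNA probe; 0% = median of test compound wells and 100% = reference inhibitor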
Target sequence (Q96T88 whole entry, looked up, the tested form may be a part): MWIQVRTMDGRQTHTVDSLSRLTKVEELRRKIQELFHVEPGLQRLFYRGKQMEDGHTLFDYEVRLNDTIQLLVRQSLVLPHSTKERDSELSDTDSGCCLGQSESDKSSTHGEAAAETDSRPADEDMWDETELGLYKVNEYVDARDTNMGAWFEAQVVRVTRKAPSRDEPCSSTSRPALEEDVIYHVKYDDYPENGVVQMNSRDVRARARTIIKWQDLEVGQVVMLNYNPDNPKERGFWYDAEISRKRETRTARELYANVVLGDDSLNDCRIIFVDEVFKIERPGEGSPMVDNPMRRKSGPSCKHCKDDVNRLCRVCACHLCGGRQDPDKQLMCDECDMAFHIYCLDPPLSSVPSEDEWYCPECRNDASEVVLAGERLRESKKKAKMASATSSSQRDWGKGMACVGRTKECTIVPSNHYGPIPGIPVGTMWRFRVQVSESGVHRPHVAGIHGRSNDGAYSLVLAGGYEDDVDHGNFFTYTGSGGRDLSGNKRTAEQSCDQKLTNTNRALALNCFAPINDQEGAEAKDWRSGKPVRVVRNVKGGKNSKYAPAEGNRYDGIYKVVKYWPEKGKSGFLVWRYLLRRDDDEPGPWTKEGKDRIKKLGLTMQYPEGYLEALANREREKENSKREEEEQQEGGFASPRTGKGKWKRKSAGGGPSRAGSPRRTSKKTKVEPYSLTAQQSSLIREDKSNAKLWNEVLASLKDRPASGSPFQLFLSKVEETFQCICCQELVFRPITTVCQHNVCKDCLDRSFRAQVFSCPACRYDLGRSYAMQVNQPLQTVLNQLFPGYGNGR
UHRF1 DNA bind = counter-screen for MBD2 inhibitors: human UHRF1 methylated DNA binding inhibitors. inhibition, % at 4.4 µM. UHRF1 binding to methylated oligonucleotide, TR-FRET. AID 720530. actives 25% (n = 1,000). shares compounds with MBD2 DNA inh;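 note: UHRF1 SRA domain binding a labeled hemimethylated CpG hairpin DNA; 0% = vehicle only and 100% = reference inhibitor with vehicle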
MBD2 confirm = confirmation of human MBD2-DBD methylated oligonucleotide binding inhibitors. shares compounds with MBD2 DNA inh. TR-FRET MBD2-DBD binding to methylated oligonucleotide. inhibition, % at 4.4 µM. actives 26% (n = 1,000); in the data active = inhibition above about 14%
* marks the source's active call; other numbers are inactive results; . = no result given. In the library only some 3.1% were active in any assay of this set; here they are far more common. Cut-off read from the data, not from the text of the source, unless noted: active = inhibition above about 21%; inactive = the rest.

SMILES	ATG4B inh	rCAG binder	CSN deneddyl inh	LEDGF integ inh	MBD2 DNA inh	UHRF1 binding	UHRF1 DNA bind	MBD2 confirm
CCn1cc(C(=O)OCC(=O)Nc2ccccc2OC(F)F)c(=O)c2ccc(C)nc21	-1.8	4.8	0.9	-2.5	-4.0	-0.8	.	.
COC(=O)c1ccc(OCC(=O)c2ccccc2)cc1	-2.4	6.9	-2.6	11.0	15.8*	21.1*	7.8	3.9
Cc1ccc(-n2c(SCc3cccc(F)c3)nc3sc4c(c3c2=O)CCCC4)cc1	.	5.5	.	-0.6	-2.5	-1.2	.	.
O=[N+]([O-])c1ccc(CSc2nnc3ccccn23)cc1	-2.2	-0.7	4.3	0.1	-1.7	0.8	.	.
Cc1cccc2sc(NC(=O)c3cccc(S(=O)(=O)N4CCc5ccccc54)c3)nc12	-10.2	2.8	-4.4	0.7	-0.6	-4.6	.	.
NCCn1c(-c2ccccc2)cc(C(=O)O)c1-c1ccccc1F	-4.7	0.7	-1.7	1.9	2.0	-6.2	.	.
Cc1ccc(OCC(=O)NNC(=O)C2CCCO2)c(C)c1 (stereo unspecified)	3.2	0.2	7.2	-0.6	18.4*	2.5	8.2	1.4
COc1ccc(C2CC(c3ccc(C)cc3)=NN2C(=O)c2ccccc2)cc1 (stereo unspecified)	-2.8	1.5	1.2	-6.2	-1.5	-0.1	.	.
O=[N+]([O-])c1cccc2[nH]c(CNc3nc(N4CCOCC4)nc4c3ncn4-c3ccsc3)nc12	.	.	.	-4.0	-6.0	-3.9	.	.
C[N+](=O)C1C(=O)Nc2ccccc21 (stereo unspecified)	.	0.8	-4.1	-1.4	100.6*	-3.2	2.9	-3.2
COc1ccc(/C=C2/SC(=S)N(n3c(C)ccc3C)C2=O)cc1	7.6	5.6	0.4	5.9	13.5*	21.8*	11.6	3.3
CCOC(=O)c1c[nH]c(=S)n(-c2ccccc2)c1=O	-7.6	0.8	0.4	-0.1	37.1*	-0.6	1.2	2.9
COC(=O)c1ccc(C(=O)OC)c(NC(=S)N2CCCC(CO)C2)c1 (stereo unspecified)	-19.9	-0.9	-0.6	-0.1	24.2*	1.4	1.3	3.9
COc1cccc(CNC2CCC23CCC(C)CC3)c1 (stereo unspecified)	.	.	.	-1.7	2.5	2.5	.	.
CCN1CCN(c2nc(-c3ccccc3)nc3ccccc23)CC1	-14.0	-0.4	-15.1	-0.4	-0.4	-0.2	.	.
CCCNC(=O)Nc1ccc2c(c1)C(=O)N(C)[C@H]1CC[C@@H](CC(=O)OC)O[C@H]1CO2	.	14.2	.	0.7	-1.4	-1.2	.	.
COC(=O)c1cc(-c2cccc([N+](=O)[O-])c2)c2c(=O)[nH]c(=O)n(C)c2n1	2.0	8.5	-3.0	2.1	13.5*	23.0*	7.9	3.5
Cc1ccc([C@@H]2C[C@H]3[C@@H](CN2S(=O)(=O)c2ccc(C)cc2)C(=O)C[C@@H](c2ccccc2F)N3S(=O)(=O)c2ccc(C)cc2)cc1	.	15.2	0.2	5.5	14.7*	26.9*	3.0	2.7
Cc1noc(NS(=O)(=O)c2ccc(NC(=O)CCN3C(=O)c4ccccc4C3=O)cc2)c1C	-1.5	14.0	-2.7	-2.0	0.3	0.4	.	.
CCc1nc(N2CCCCC2C(=O)O)c2oc3ccccc3c2n1 (stereo unspecified)	-8.5	7.3	-6.9	3.0	1.3	-1.2	.	.
CC(C)C[C@H](NC(C)(C)C(=O)NC1CCCCC1)C(=O)NCC(c1ccccc1)c1ccccc1	.	.	.	-4.7	21.4*	1.3	1.4	2.1
COc1ccccc1CNC(=O)N1CCN(Cc2nc3ccccc3c(=O)[nH]2)CC1	.	2.9	.	-4.0	4.6	1.5	.	.
Cc1nn(-c2ccc(Cl)c(Cl)c2)c(C)c1C(=O)O	5.8	-1.9	-3.6	-3.1	-0.3	1.2	.	.
Nc1nc(COC(=O)c2ccc3c(c2)OCCO3)nc(Nc2ccccc2)n1	-10.3	3.2	-0.8	0.8	-1.2	0.0	.	.
Cc1cccc(CN2CCN(C3CN(Cc4cn(Cc5ccc(Cl)cc5)nn4)S(=O)(=O)C3)CC2)c1 (stereo unspecified)	.	1.4	-1.2	-3.5	13.2*	15.1	5.7	5.1
SMILES	ATG4B inh	rCAG binder	CSN deneddyl inh	LEDGF integ inh	MBD2 DNA inh	UHRF1 binding	UHRF1 DNA bind	MBD2 confirm
CN(C)CCN1CCN(C2CN(Cc3cn(Cc4ccccc4)nn3)S(=O)(=O)C2)CC1 (stereo unspecified)	.	3.0	3.5	-2.5	14.8*	20.4	6.1	7.9
COc1cc(/C=N/Nc2ccccc2)ccc1O	-0.7	6.5	-2.4	-3.1	-6.6	-2.8	.	.
CC1(c2nnnn2Cc2ccccc2)CCC(=O)N1CCc1ccccc1F (stereo unspecified)	.	-1.1	5.8	-3.1	15.1*	21.8*	13.0	6.3
Cc1cc(Oc2ccc(-c3nnc(-c4ccccc4)o3)cc2[N+](=O)[O-])ccc1Cl	3.5	1.3	-3.6	5.0	-4.9	-1.4	.	.
COc1ccc(C#CCN(C)/C(N)=N/C(=O)OCc2ccccc2)cc1	.	-1.8	.	-1.9	-2.4	-4.0	.	.
C=CCn1c(SCC(=O)OC(C)C)nnc1-c1ccc(C)cc1	.	-3.0	.	2.4	14.5*	0.1	8.3	4.2
COc1ccc(CN(CCN2CCOCC2)C(=O)c2cc(F)ccc2C)cc1OC	.	1.4	.	-0.3	-0.1	0.6	.	.
COc1cccc(-n2c(=O)c3c(C)c(C(=O)N(C)C)sc3n(CC(=O)NCC3CCCO3)c2=O)c1 (stereo unspecified)	-4.2	-1.4	5.2	-8.4	16.4*	-1.9	8.5	3.5
O=C(Cn1cc(COc2c(F)c(F)c(Br)c(F)c2F)nn1)c1ccc(O)cc1	2.3	7.8	-1.4	-2.7	-2.0	3.7	.	.
COc1ccc(OC)c(NC(=O)COC(=O)c2cc3c(s2)CCC3)c1	3.7	23.4	31.6	6.8	18.6*	47.4*	40.3*	35.0*
O=C(Nc1ccn(Cc2c(F)c(F)cc(F)c2F)n1)c1ccc(COc2ccc(Cl)cc2Cl)o1	12.5	3.0	1.8	-1.3	-6.6	-0.4	.	.
COC(=O)c1ccc(OCc2cc(=O)n3ccsc3n2)cc1	-2.0	6.3	4.0	4.1	13.4*	-2.8	10.8	5.9
COC(=O)[C@]12C[C@H](CC(=O)N3CCSCC3)C(=O)N(CCc3ccc(OC)c(OC)c3)C1=C[C@H](COCc1ccccc1)O[C@@H]2C	.	5.8	.	-1.5	4.4	-0.8	.	.

Source: PubChem BioAssay
